Columns and labels:
[1] = system: Mycobacterium tuberculosis; experiment: Inhibition of multidrug resistance efflux pump in Mycobacterium tuberculosis H37Rv assessed as ofloxacin MIC at 7.5 ug/ml after 7 days by two-dimensional broth microdilution checkerboard assay; details: 168 h
Method in brief: (§1)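 M. tuberculosis H37Rv two-dimensional broth microdilution checkerboard. MICs of INH, RIF, AMK, OFX or EtBr were determined without and with graded sub-inhibitory compound concentrations, starting at ½ MIC. Where MIC was undeterminable, the highest concentration still permitting growth was taken as ½ MIC. FIC = MIC of antibacterial in combination / MIC alone. FIC ≤0.25 was scored as synergism and ≥2 as antagonism.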

[2] = system: Mycobacterium tuberculosis; experiment: Inhibition of multidrug resistance efflux pump in Mycobacterium tuberculosis H37Rv assessed as ofloxacin MIC at 0.12 ug/ml after 7 days by two-dimensional broth microdilution checkerboard assay; details: 168 h
Method in brief: (§2)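 M. tuberculosis H37Rv ATCC27294. MICs of INH, RIF, AMK, OFX and EtBr were determined alone and with sub-inhibitory concentrations of test compound by two-dimensional broth microdilution checkerboard. Where a compound's MIC was not determinable, the highest concentration still allowing growth was taken as ½ MIC. FIC = MIC in combination / MIC alone. FIC ≤0.25 was scored as synergism and ≥2 as antagonism.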

[3] = system: Mycobacterium tuberculosis; experiment: Inhibition of multidrug resistance efflux pump in Mycobacterium tuberculosis H37Rv assessed as rifampin MIC at 3.75 ug/ml after 7 days by two-dimensional broth microdilution checkerboard assay; details: 168 h; method in brief: as §2
[4] = system: Mycobacterium tuberculosis; experiment: Inhibition of multidrug resistance efflux pump in Mycobacterium tuberculosis H37Rv assessed as amikacin MIC at 3.75 ug/ml after 7 days by two-dimensional broth microdilution checkerboard assay; details: 168 h; method in brief: as §2
[5] = system: Mycobacterium tuberculosis; experiment: Inhibition of multidrug resistance efflux pump in Mycobacterium tuberculosis H37Rv assessed as reduction in ethidium bromide MIC at 3.75 ug/ml after 7 days by two-dimensional broth microdilution checkerboard assay; method in brief: as §1
[6] = system: Mycobacterium tuberculosis; experiment: Inhibition of multidrug resistance efflux pump in Mycobacterium tuberculosis H37Rv assessed as isoniazid MIC at 3.75 ug/ml after 7 days by two-dimensional broth microdilution checkerboard assay; details: 168 h; method in brief: as §1
[7] = system: Mycobacterium tuberculosis; experiment: Inhibition of multidrug resistance efflux pump in Mycobacterium tuberculosis H37Rv assessed as ofloxacin MIC at 0.94 ug/ml after 7 days by two-dimensional broth microdilution checkerboard assay; details: 168 h; method in brief: as §2
[8] = system: Mycobacterium tuberculosis; experiment: Inhibition of multidrug resistance efflux pump in Mycobacterium tuberculosis H37Rv assessed as isoniazid MIC at 0.12 ug/ml after 7 days by two-dimensional broth microdilution checkerboard assay; details: 168 h; method in brief: as §2
[9] = system: Mycobacterium tuberculosis; experiment: Inhibition of multidrug resistance efflux pump in Mycobacterium tuberculosis H37Rv assessed as ethidium bromide MIC at 0.12 ug/ml after 7 days by two-dimensional broth microdilution checkerboard assay; details: 168 h; method in brief: as §2
[10] = system: Mycobacterium tuberculosis; experiment: Inhibition of multidrug resistance efflux pump in Mycobacterium tuberculosis H37Rv assessed as reduction in amikacin MIC at 7.5 ug/ml after 7 days by two-dimensional broth microdilution checkerboard assay; method in brief: as §1
[11] = system: Mycobacterium tuberculosis; experiment: Inhibition of multidrug resistance efflux pump in Mycobacterium tuberculosis H37Rv assessed as reduction in ethidium bromide MIC at 128 ug/ml after 7 days by two-dimensional broth microdilution checkerboard assay
[12] = system: Mycobacterium tuberculosis; experiment: Inhibition of multidrug resistance efflux pump in Mycobacterium tuberculosis H37Rv assessed as reduction in ethidium bromide MIC at 32 ug/ml after 7 days by two-dimensional broth microdilution checkerboard assay; method in brief: as §1
[13] = system: Mycobacterium tuberculosis; experiment: Inhibition of multidrug resistance efflux pump in Mycobacterium tuberculosis H37Rv assessed as amikacin MIC at 1 ug/ml after 7 days by two-dimensional broth microdilution checkerboard assay; details: 168 h; method in brief: as §1
[14] = system: Mycobacterium tuberculosis; experiment: Inhibition of multidrug resistance efflux pump in Mycobacterium tuberculosis H37Rv assessed as isoniazid MIC at 1 ug/ml after 7 days by two-dimensional broth microdilution checkerboard assay; details: 168 h; method in brief: as §1
[15] = system: Mycobacterium tuberculosis; experiment: Inhibition of multidrug resistance efflux pump in Mycobacterium tuberculosis H37Rv assessed as rifampin MIC at 2 ug/ml after 7 days by two-dimensional broth microdilution checkerboard assay; details: 168 h

CSc1ccc2c(c1)N(CCC1CCCCN1C)c1ccccc1S2 (stereo not given) [THIORIDAZINE]
MIC [1]: < 0.0156 µg/mL
MIC [2]: 1 µg/mL
MIC [3]: 1 µg/mL
MIC [4]: 1 µg/mL
fold change (FC) [5]: 4
MIC [6]: 0.05 µg/mL
MIC [7]: 1 µg/mL
MIC [8]: 0.1 µg/mL
MIC [9]: 6.25 µg/mL
fold change (FC) [10]: >128

CN1CCCCC1CCn1ccc2ccc(Br)cc21 (racemic)
fold change (FC) [11]: >164

CN1CCCCC1CCn1c2ccccc2c2ccccc21 (racemic)
fold change (FC) [12]: 4
MIC [13]: 1 µg/mL
MIC [14]: 0.1 µg/mL
MIC [15]: 1 µg/mL

Reference: ChEMBL document CHEMBL3593164, “Rational Design and Synthesis of Thioridazine Analogues as Enhancers of the Antituberculosis Therapy” (J Med Chem, 2015)
